Test results as given in ChEMBL document CHEMBL3046812, “Synthesis, fungicidal activity, and 3D-QSAR of pyridazinone-substituted 1,3,4-oxadiazoles and 1,3,4-thiadiazoles” (2002).

What follows are compounds tested on Puccinia recondita (assay: Antifungal activity against Puccinia recondita infected wheat leaves after 10 days relative to triadimefon).
Type: functional
How it was run: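 Wheat leaves inoculated with Puccinia recondita uredospores mixed 1:10 with talcum powder, held 24 h in a moist chamber, then sprayed once dry with 0.001 M compound solutions in water/DMF (5:1, with Sorpal-144). Plants kept in greenhouse; percent disease control versus untreated pots scored 10 days after treatment. Three replicates; triadimefon reference tested at 100 ppm under identical conditions.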

| Compound | inhibition (INH) |
| --- | --- |
| Cc1cc(=O)c(-c2nnc(Nc3cccc(C(F)(F)F)c3)s2)nn1-c1cc(Cl)c(Cl)cc1Cl | 0.7% |
| Cc1cc(=O)c(-c2nnc(Nc3cccc(C(F)(F)F)c3)s2)nn1-c1ccccc1 | 0.6% |
| Cc1cc(=O)c(-c2nnc(Nc3ccccc3F)s2)nn1-c1cc(Cl)c(Cl)cc1Cl | 0.6% |
| Cc1ccc(-n2nc(-c3nnc(Nc4cccc(C(F)(F)F)c4)o3)c(=O)cc2C)c(C)c1 | 0.7% |
| COc1ccc(Nc2nnc(-c3nn(-c4ccc(Cl)cc4)c(C)cc3=O)o2)cc1 | 0.8% |
| Cc1cc(=O)c(-c2nnc(Nc3ccccc3F)o2)nn1-c1ccccc1Cl | 0.8% |
| Cc1cc(=O)c(-c2nnc(Nc3ccccc3)o2)nn1-c1ccccc1Cl | 0.1% |
| Cc1ccc(-n2nc(-c3nnc(Nc4ccccc4F)o3)c(=O)cc2C)c(C)c1 | 0.8% |
| Cc1cc(=O)c(-c2nnc(Nc3cccc(C(F)(F)F)c3)o2)nn1-c1ccccc1Cl | 0.9% |
| Cc1cc(=O)c(-c2nnc(Nc3cccc(C(F)(F)F)c3)s2)nn1-c1ccc(Cl)cc1Cl | 0.9% |
| Cc1ccc(-n2nc(-c3nnc(Nc4cccc(C(F)(F)F)c4)s3)c(=O)cc2C)c(C)c1 | 0.9% |
| Cc1cc(=O)c(-c2nnc(Nc3ccccc3F)o2)nn1-c1cc(Cl)c(Cl)cc1Cl | 0.9% |
| Cc1cc(=O)c(-c2nnc(Nc3cccc(C(F)(F)F)c3)s2)nn1-c1ccccc1Cl | 0.7% |
| Cc1ccc(-n2nc(-c3nnc(Nc4ccccc4F)s3)c(=O)cc2C)c(C)c1 | 0.9% |
| Cc1cc(=O)c(-c2nnc(Nc3ccccc3)s2)nn1-c1ccccc1Cl | 0.1% |
| Cc1cc(=O)c(-c2nnc(Nc3ccccc3)s2)nn1-c1ccc(Cl)cc1Cl | 0.2% |
| Cc1cc(=O)c(-c2nnc(Nc3cccc(C(F)(F)F)c3)s2)nn1-c1c(Cl)cccc1Cl | 0.5% |
| Cc1cc(=O)c(-c2nnc(Nc3ccccc3F)s2)nn1-c1ccccc1Cl | 0.1% |
| Cc1cc(=O)c(-c2nnc(Nc3cccc(C(F)(F)F)c3)s2)nn1-c1ccc(Cl)cc1 | 0.6% |
| Cc1cc(=O)c(-c2nnc(Nc3ccccc3F)o2)nn1-c1c(Cl)cccc1Cl | 0.8% |
| Cc1cc(=O)c(-c2nnc(Nc3ccccc3F)s2)nn1-c1ccc(Cl)cc1 | 0.5% |
| Cc1cc(=O)c(-c2nnc(Nc3ccccc3F)o2)nn1-c1ccc(Cl)cc1 | 0.7% |
| Cc1cc(=O)c(-c2nnc(Nc3ccccc3F)s2)nn1-c1ccccc1 | 0.5% |
| Cc1cc(=O)c(-c2nnc(Nc3ccccc3F)o2)nn1-c1ccccc1 | 0.9% |
| Cc1cc(=O)c(-c2nnc(Nc3cccc(C(F)(F)F)c3)o2)nn1-c1ccc(Cl)cc1 | 0.9% |
| Cc1cc(=O)c(-c2nnc(Nc3ccccc3F)s2)nn1-c1c(Cl)cccc1Cl | 0.3% |
| Cc1cc(=O)c(-c2nnc(Nc3ccccc3F)s2)nn1-c1ccc(Cl)cc1Cl | 0.8% |
